ChEMBL document CHEMBL4020839, “Class I HDAC Inhibitors Display Different Antitumor Mechanism in Leukemia and Prostatic Cancer Cells Depending on Their p53 Status” (J Med Chem, 2018)
Activity calls are given as the source filed them. The rule behind the calls is not given here.

Assays:
Histone deacetylase 1 = Histone deacetylase 1 (Homo sapiens, UniProt Q13547); details: 0.25 to 2 uM
Histone deacetylase 2 [1] = molecular target: T1, Histone deacetylase 2 (Homo sapiens, UniProt Q92769); details: 0.25 to 2 uM
[2] = molecular target: Histone deacetylase 3 (Homo sapiens) (UniProt O15379); details: 0.25 to 2 uM
Histone deacetylase 8 = molecular target: T2, Histone deacetylase 8 (Homo sapiens, UniProt Q9BY41); test: Inhibition of full length recombinant human C-terminal His-tagged HDAC8 expressed in baculovirus expression system using Boc-Lys(trifluoroacetyl)-AMC as substrate preincubated for 1 hr followed by substrate addition measured after 2 hrs by fluorescence assay
T2 sequence (Q9BY41 whole entry): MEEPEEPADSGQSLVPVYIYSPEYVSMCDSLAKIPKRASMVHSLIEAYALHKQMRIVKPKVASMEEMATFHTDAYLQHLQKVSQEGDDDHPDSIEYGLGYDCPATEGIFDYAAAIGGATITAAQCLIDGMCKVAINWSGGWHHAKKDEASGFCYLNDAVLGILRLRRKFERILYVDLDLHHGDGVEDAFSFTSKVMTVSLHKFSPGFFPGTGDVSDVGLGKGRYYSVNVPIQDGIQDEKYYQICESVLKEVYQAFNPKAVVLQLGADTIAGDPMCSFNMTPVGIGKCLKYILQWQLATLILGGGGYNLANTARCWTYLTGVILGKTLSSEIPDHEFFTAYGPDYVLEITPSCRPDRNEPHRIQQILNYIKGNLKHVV
Outline: (§1)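 Recombinant HDAC incubated with serial compound dilutions at 30 °C for 1 h. Reaction run 2 h at 30 °C, stopped with developer containing trypsin and TSA. Fluorescence read after 30 min at 360/460 nm. Inhibition relative to control wells; IC50 from variable-slope fit.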

MV4-11 [3] = test: Antiproliferative activity against human MV4-11 cells assessed as cell death at 2 to 10 uM after 24 to 48 hrs by CellTiter-Blue assay; assay type: functional, cell-based
Outline: (§2)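 MV4-11 and PC-3 cells treated with 10 or 2 μM (or 0 μM) and sampled at 24 and 48 h. Viable cells measured by CellTiter-Blue resorufin fluorescence, read as in the EC50 assay, which is proportional to viable cell number. Representative of n = 2 experiments.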

MV4-11 [4] = test: Cell cycle arrest in human MV4-11 cells assessed as accumulation at subG1 phase after 24 hrs by propidium iodide staining based flow cytometry; assay type: functional
Histone deacetylase 7 = molecular target: T3, Histone deacetylase 7 (Homo sapiens, UniProt Q8WUI4); test: Inhibition of recombinant human N-terminal GST-tagged HDAC7 (518-end residues) expressed in baculovirus expression system using Boc-Lys(trifluoroacetyl)-AMC as substrate preincubated for 1 hr followed by substrate addition measured after 2 hrs by fluorescence assay
T3 sequence (Q8WUI4 whole entry): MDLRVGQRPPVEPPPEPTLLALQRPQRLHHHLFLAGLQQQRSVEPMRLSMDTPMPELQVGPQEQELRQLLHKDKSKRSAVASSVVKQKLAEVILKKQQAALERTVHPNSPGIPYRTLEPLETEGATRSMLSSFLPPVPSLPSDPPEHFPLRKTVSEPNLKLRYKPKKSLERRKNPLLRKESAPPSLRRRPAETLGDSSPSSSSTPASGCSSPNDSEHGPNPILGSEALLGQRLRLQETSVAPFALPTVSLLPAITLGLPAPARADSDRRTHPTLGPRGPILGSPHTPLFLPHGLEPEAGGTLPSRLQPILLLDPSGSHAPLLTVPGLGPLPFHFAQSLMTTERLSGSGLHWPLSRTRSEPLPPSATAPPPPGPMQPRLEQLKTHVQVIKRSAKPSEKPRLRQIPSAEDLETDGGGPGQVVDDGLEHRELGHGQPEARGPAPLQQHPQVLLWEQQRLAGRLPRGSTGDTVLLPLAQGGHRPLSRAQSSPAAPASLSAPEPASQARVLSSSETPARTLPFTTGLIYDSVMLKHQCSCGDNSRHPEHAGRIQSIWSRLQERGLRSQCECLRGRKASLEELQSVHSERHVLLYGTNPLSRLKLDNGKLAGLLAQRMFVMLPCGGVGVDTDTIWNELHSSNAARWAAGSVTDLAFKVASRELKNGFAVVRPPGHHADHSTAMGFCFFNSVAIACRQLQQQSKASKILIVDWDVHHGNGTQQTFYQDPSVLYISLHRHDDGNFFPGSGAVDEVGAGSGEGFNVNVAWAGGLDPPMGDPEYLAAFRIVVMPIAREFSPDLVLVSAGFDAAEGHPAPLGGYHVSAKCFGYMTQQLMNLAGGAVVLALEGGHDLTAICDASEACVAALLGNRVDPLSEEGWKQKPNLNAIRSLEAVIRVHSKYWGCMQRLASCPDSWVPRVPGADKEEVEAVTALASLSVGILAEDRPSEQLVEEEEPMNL
Outline: as §1

PC-3 [5] = test: Induction of apoptosis in human PC3 cells assessed as increase in cleaved caspase-3 level at 1 to 2 uM after 24 hrs by Western blot method; assay type: functional, cell-based
Outline: (§3)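 MV4-11 (1,500,000/well) or PC-3 (300,000/well) grown 12 h, then treated 24 h at 1 and 2 μM, with 5 μM SAHA as reference. RIPA lysis, sonication and centrifugation, BCA normalization. NuPAGE 4–12% Bis-Tris gel in MES, transfer, primary antibodies 1/1000 overnight at 4 °C. Actin as loading control.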

MV4-11 [6] = test: Downregulation of HDAC6 protein expression in human MV4-11 cells at >= 0.5 uM after 24 hrs by Western blot analysis; assay type: functional, cell-based
Outline: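 MV4-11 cells treated 24 h at 0.25, 0.5, 1 and 2 μM, with 5 μM SAHA as reference. RIPA lysates normalized by BCA, run on 4–12% Bis-Tris gels, probed with primary antibodies at 1/1000 overnight at 4 °C. HDAC6 and acetylated histones/tubulin detected; actin as loading control. Representative of n = 2.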

Histone deacetylase 2 [7] = molecular target: T1, Histone deacetylase 2; details: 0.25 to 2 uM; remark: listed apart in the source
MV4-11 [8] = test: Downregulation of HDAC1 protein expression in human MV4-11 cells at 1 to 2 uM after 24 hrs by Western blot method; assay type: functional, cell-based
Outline: as §3

MV4-11 [9] = test: Induction of p53 degradation in human MV4-11 cells up to 2 uM up to 6 hrs by Western blot analysis; assay type: functional, cell-based
PC-3 [10] = test: Induction of apoptosis in human PC3 cells assessed as increase in cleaved PARP level at 1 to 2 uM after 24 hrs by Western blot method; assay type: functional, cell-based
Outline: as §3

MV4-11 [11] = test: Cell cycle arrest in human MV4-11 cells assessed as accumulation at G1/S phase at 0.5 uM after 24 hrs by propidium iodide staining based flow cytometry; assay type: functional
PC-3 [12] = test: Antiproliferative activity against human PC3 cells assessed as cell viability at 2 uM after 48 hrs by CellTiter-Blue assay relative to control; assay type: functional, cell-based
Outline: as §2

PC-3 [13] = test: Antiproliferative activity against human PC3 cells assessed as cell viability at 10 uM after 48 hrs by CellTiter-Blue assay relative to control; assay type: functional; details: PC-3, 48 h, read-out: Activity
Outline: as §2

PC-3 [14] = test: Cell cycle arrest in human PC3 cells assessed as accumulation at G2/M phase up to 2 uM after 24 hrs by propidium iodide staining based flow cytometry; assay type: functional

T1 sequence (Q92769 whole entry): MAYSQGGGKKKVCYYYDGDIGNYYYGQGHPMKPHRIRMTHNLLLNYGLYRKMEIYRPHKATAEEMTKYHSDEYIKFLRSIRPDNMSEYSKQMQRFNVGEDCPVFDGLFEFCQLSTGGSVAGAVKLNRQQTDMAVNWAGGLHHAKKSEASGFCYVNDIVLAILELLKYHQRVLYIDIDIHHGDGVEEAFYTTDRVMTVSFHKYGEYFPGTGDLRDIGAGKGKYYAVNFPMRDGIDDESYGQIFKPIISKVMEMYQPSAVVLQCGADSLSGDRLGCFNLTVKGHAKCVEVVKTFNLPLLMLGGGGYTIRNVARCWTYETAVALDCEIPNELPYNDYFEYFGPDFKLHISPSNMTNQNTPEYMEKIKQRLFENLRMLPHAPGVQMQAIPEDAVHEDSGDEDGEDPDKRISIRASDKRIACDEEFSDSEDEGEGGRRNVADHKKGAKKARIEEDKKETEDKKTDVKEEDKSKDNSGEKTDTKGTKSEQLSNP
Chain of Histone deacetylase 3 (Homo sapiens) (O15379 whole entry): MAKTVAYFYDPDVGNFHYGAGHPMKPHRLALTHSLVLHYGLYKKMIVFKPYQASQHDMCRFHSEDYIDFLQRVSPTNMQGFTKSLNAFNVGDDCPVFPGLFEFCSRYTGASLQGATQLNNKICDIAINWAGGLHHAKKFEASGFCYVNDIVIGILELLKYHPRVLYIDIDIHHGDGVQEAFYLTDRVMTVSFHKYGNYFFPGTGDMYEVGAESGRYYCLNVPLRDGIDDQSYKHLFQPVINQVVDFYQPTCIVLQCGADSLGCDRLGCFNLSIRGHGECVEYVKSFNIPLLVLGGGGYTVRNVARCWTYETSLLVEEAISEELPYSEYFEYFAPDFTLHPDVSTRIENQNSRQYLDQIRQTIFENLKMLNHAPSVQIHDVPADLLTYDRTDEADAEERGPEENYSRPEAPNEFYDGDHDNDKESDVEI
Chain of Histone deacetylase 1 (Q13547 whole entry): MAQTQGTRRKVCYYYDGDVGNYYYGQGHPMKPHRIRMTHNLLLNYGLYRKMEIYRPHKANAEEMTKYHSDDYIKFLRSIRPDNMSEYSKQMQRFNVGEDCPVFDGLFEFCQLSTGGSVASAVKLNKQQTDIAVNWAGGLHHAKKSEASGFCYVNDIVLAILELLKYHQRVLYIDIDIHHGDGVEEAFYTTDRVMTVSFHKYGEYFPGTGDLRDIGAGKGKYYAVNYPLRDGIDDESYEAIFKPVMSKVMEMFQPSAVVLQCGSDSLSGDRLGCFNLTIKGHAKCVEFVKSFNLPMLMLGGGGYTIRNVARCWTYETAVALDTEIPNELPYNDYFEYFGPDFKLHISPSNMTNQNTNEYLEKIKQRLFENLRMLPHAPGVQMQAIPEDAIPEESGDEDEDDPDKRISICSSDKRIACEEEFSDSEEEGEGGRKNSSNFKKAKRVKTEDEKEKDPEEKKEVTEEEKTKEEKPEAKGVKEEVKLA

For `CCCNNC(=O)c1ccc(NC(=O)[C@H](Cc2c[nH]c3ccccc23)NC(=O)c2ccc(OC)cc2)cc1`, the inhibition (Histone deacetylase 1) was “Active”, the inhibition (Histone deacetylase 2 [1]) was “Active” and the inhibition [2] was “Active”. The IC50 (Histone deacetylase 8) was 626 nM, the Activity (MV4-11 [3]) was “Active” and the Activity (MV4-11 [4]) was “Dose-dependent effect”. For the same compound, the IC50 (Histone deacetylase 7) was greater than 50000 nM, the Activity (PC-3 [5]) was “inactive” and the Activity (MV4-11 [6]) was “Active”. For the same compound, the inhibition (Histone deacetylase 2 [7]) was “Active”, the Activity (MV4-11 [8]) was “inactive” and the Activity (MV4-11 [9]) was “Active”. For the same compound, the Activity (PC-3 [10]) was “inactive”, the Activity (MV4-11 [11]) was “Active” and the Activity (PC-3 [12]) was “inactive”. For the same compound, the viability at 10 µM (PC-3 [13]) was 20% and the Activity (PC-3 [14]) was “Active”.
